Hits are enriched below; roughly 2.8% of the tested compounds scored in any of these assays.
EP2 modulator: EP2 receptor modulators, cAMP readout, primary screen, cell-based, HTRF cAMP, PGE2 stimulation; Prostaglandin E2 receptor EP2 subtype (Homo sapiens), P43116; EP2-expressing cells, cAMP HTRF FRET, PGE2 co-stimulation; induction, % at 25 µM; 0.83% of 260,000 active;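 active = compounds whose cAMP rise, as percent of the full-agonist control response, exceeds 60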;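 also: rat C6 glioma line stably carrying human EP2 under a CMV promoter; the protocol text gives 20 µM as final concentration; 100% = response of wells given 1 µM PGE2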
Target sequence (P43116 whole entry, looked up): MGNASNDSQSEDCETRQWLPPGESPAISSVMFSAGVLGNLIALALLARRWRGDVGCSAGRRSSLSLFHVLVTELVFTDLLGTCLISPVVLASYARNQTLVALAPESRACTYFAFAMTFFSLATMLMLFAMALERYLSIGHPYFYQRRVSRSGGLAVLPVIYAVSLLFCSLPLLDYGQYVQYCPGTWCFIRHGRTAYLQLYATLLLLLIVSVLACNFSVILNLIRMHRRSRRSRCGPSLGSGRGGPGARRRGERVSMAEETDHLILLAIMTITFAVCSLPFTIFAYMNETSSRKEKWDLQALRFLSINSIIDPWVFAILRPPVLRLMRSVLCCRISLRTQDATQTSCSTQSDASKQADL
NPY-Y1 antag: NPY-Y1 receptor antagonists, primary screen, cell-based; inhibition, % at 3.6 µM; HEK293-CNG Y1 cells, membrane potential fluorescence; NPY at EC95, then isoproterenol; Neuropeptide Y receptor type 1 (Homo sapiens), P25929; 1% of 200,000 active; AID 1040, 2008;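 active = inhibition above the campaign mean inhibition of all tested compounds plus 3 SD, cut at about 20% in these data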;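 also: 0% = DMSO wells given NPY plus isoproterenol and 100% = isoproterenol alone without NPY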
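Material: HEK293 cells co-expressing NPY Y1 receptor and cyclic-nucleotide gated channel. Timing: compound incubation 1 h at room temperature, readout 45 min post-stimulation. Signal: fluorescence, membrane potential probe.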
EP2 antag: human EP2 receptor antagonists, primary screen, TR-FRET cAMP, C6 glioma cells | C6 glioma cells expressing human EP2; cells stimulated with saturating PGE2 | AID 1422, 2008 | inhibition, % at 25 µM | Prostaglandin E2 receptor EP2 subtype (Homo sapiens), P43116 | 0.52% of 260,000 active;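 active = percent inhibition above 40 after rounding to a whole number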;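 also: rat C6 glioma host cells with rolipram phosphodiesterase inhibitor present; the protocol text gives 20 µM as final concentration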
NPY2 pot ag: NPY-Y2 potentiators or agonists, primary screen, cell-based. Neuropeptide Y receptor type 2 (Homo sapiens), P49146. cells expressing NPY-Y2, potentiator/agonist read-out. activation, % at 3.6 µM. 0.45% of 220,000 active. AID 1359, 2008; in the data active = activation above about 27%;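 also: cells stimulated with NPY near EC25 plus isoproterenol at EC100; 0% = vehicle plus submaximal agonist and 100% = vehicle plus saturating agonist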
NPY Y2 blocker: NPY-Y2 receptor antagonists, primary screen, cell-based | 0.99% of 140,000 active | Neuropeptide Y receptor type 2 (Homo sapiens), P49146 | inhibition, % at 2.7 µM | NPY-Y2 expressing cells, antagonist mode | AID 793, 2007; in the data active = inhibition above about 17%;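 also: 0% = vehicle with agonist challenge and 100% = reference antagonist with challenge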
NPY1 pot ag: NPY-Y1 receptor potentiators or agonists, primary screen, cell-based; Neuropeptide Y receptor type 1 (Homo sapiens), P25929; NPY-Y1 expressing cells, potentiator/agonist activation; activation, % at 3.6 µM; 0.37% of 220,000 active; AID 1304, 2008; in the data active = activation above about 33%, passing the limit was not always enough;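 also: cells stimulated with NPY at EC10 then isoproterenol at EC100; 0% = low agonist plus stimulus and 100% = saturating agonist plus stimulus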
* = called active by the depositor; . = no result given; + = active, no number; ! = repeats disagree.

SMILES | EP2 modulator | NPY-Y1 antag | EP2 antag | NPY2 pot ag | NPY Y2 blocker | NPY1 pot ag
CCCSc1nc2ccccc2c(=O)n1-c1ccccc1C | 74.9* | . | 14.8 | . | . | .
O=C(CN1CC=C(c2ccccc2)CC1)NC(=O)NCc1ccccc1 | -3.8 | 12.2 | 7.3 | -16.9 | . | -16.0
C=CCn1ncc(CN2C3CCC2CC(O)(c2ccc(OC)cc2)C3)c1C (stereo unspecified) | 32.6 | . | 10.4 | . | . | .
O=C1NC(=O)N(Cc2ccccc2)C(=O)/C1=C/C=C/c1ccco1 | -56.1 | . | 105.7* | -18.8 | . | 12.6
CC(C)c1ccc(N2C(=O)NC(=O)/C(=C\C=C\c3ccco3)C2=O)cc1 | -75.5 | -1.4 | 100.2* | -8.2 | . | 5.8
C[C@@H]1O[C@H](OC2[C@@H](O)[C@H](O)C(O)[C@H](O)[C@H]2O)[C@@H](N)C[C@H]1N=C(N)C(=O)O (stereo partly specified) | 10.6 | . | 51.4* | . | . | .
CCCCCCOC(=O)c1ccccc1N | 63.9* | -5.9 | 7.8 | 7.8 | 1.4 | 1.0
O=c1cc(CN2CC=C(c3ccccc3)CC2)c2c(ccc3ccccc32)o1 | 16.8 | -7.0 | 3.0 | 63.6* | 5.4 | 69.7*
CNC(C(=O)c1ccccc1)C(OC)c1ccccc1 (stereo unspecified) | 18.4 | 16.4 | 10.6 | 3.1 | 0.4 | -1.1
COc1cccc(C2(O)CCN(CCNC(=O)c3ccccc3F)CC2)c1 | 25.4 | . | 4.5 | . | . | .
Cc1ccc(N)c(C(=O)c2ccccc2)c1 | 21.1 | -9.1 | 5.9 | 103.5* | 2.8 | 97.8*
Cc1cc(=O)[nH]c(SCc2nc3ccccc3c(=O)n2-c2ccccc2C)n1 | 14.7 | 0.6 | 7.0 | -18.9 | . | 1.9
Cc1nc(CC(=O)N(CCN(C)C)Cc2ccc(F)cc2)cs1 | 14.1 | . | 7.0 | . | . | .
O=C(CN1C(=O)CN=C(c2ccccc2)c2c1sc1c2CCCC1)N1CCOCC1 | 20.0 | . | 12.1 | . | . | .
CCCc1ncc(CN2C3CCC2CC(O)(c2ccc(OC)cc2)C3)cn1 (stereo unspecified) | -24.8 | . | 6.5 | . | . | .
O=[As](O)(O)c1ccc(N=Nc2ccc(O)cc2)cc1 | -20.9 | . | 2.3 | 16.4 | . | 1.7
CCCNC(=O)c1c(N)n(CC2CCCO2)c2nc3ccccc3nc12 (stereo unspecified) | 38.9 | -4.7 | 5.3 | 4.2 | 5.7 | 13.3
CCN1/C(=C\C=C\C2=[N+](CC)c3ccccc3C2(C)C)C(C)(C)c2ccccc21 | -16.7 | + | . | -336.6 | + | -434.4
Cc1ccc(C(=O)Nc2ccc(Cl)cc2C(=O)c2ccccc2)cc1 | . | 16.0 | 5.7 | -34.1 | 5.7 | -5.2
COCCc1ncc(CN2C3CCC2CC(O)(c2cccc(F)c2)C3)cn1 (stereo unspecified) | -28.0 | . | 5.3 | . | . | .
COc1ccc(CN2C(=O)NC(=O)/C(=C\c3ccco3)C2=O)cc1 | -86.5 | 5.5 | 16.3 | 1.1 | . | 10.0
CCOC(=O)c1cccc([P+](=O)O)c1 | 4.7 | 7.2 | 9.2 | 3.4 | 8.1 | -5.5
CC(C)COC(=O)c1ccccc1C(=O)OCC(C)C | 23.9 | . | 18.2 | . | . | .
Cc1c(O)c(O)cc2c1CC=C1[C@@]2(C)CC[C@@]2(C)C3C[C@](C)(C(=O)O)CC[C@]3(C)CC[C@]12C (stereo partly specified) | 4.4 | . | 8.5 | . | . | .
CC(C)c1ccc(N2C(=O)NC(=O)/C(=C\c3cnc(-c4ccccc4)nc3)C2=O)cc1 | -5.2 | 1.5 | 9.1 | -2.8 | 0.6 | 9.1
SMILES | EP2 modulator | NPY-Y1 antag | EP2 antag | NPY2 pot ag | NPY Y2 blocker | NPY1 pot ag
O=C1NC(=S)NC(=O)C1=Cc1cccn1-c1ccc(O)cc1 | -112.7 | 1.6 | 112.5* | -7.6 | . | -4.6
CC(=O)OC(C)(C)/C=C/C(=O)[C@](C)(O)[C@H]1[C@H](O)C[C@@]2(C)[C@@H]3CC=C4[C@H](C[C@H](O)C(=O)C4(C)C)[C@]3(C)C(=O)C[C@]12C | 10.0 | 108.1* | 4.0 | 0.0 | 8.5 | -48.3
CC1=C(O)C(=O)C=C2C1=CC=C1[C@@]2(C)CC[C@@]2(C)[C@@H]3C[C@](C)(C(=O)O)CC[C@]3(C)CC[C@]12C | -41.3 | . | 110.0* | . | . | .
CCOC(=O)C(C)N1C(=O)CN=C(c2ccc(OC)c(OC)c2)c2c1sc1c2CCCC1 (stereo unspecified) | 22.1 | . | 14.4 | . | . | .
Nc1nc(N)c(N=Nc2ccc([As](=O)(O)O)cc2)c(=O)[nH]1 | 23.4 | . | 42.2* | . | . | .
CN1CCN(Cc2ccc(N)cc2)CC1 | -24.9 | 4.0 | 12.3 | -5.8 | . | -0.1
CCOc1ccc(O)c(CN2C3CCC2CC(O)(c2ccccc2F)C3)c1 (stereo unspecified) | 43.1 | . | 3.0 | . | . | .
ClCC[N+]12CC[N+](CCCl)(CC1)C2 (tested in a mixture with another compound) | 12.6 | . | 45.6* | . | . | .
O=C(CN1C2CCC1CC(O)(c1ccco1)C2)N(C1CCCCC1)C1CCCCC1 (stereo unspecified) | -73.1 | . | . | . | . | .
CC(=O)[O][Hg][c]1ccccc1 | -40.4 | . | 113.1* | . | . | .
CN1C(=O)/C(=C/c2cccn2-c2ccc3ccccc3c2)C(=O)NC1=S | -21.0 | 1.2 | 15.7 | -5.5 | 0.7 | -8.5
COc1cccc(CN2CCN(C(=O)Cc3ccc(F)cc3)[C@@H](C)C2)c1 | -24.7 | . | . | . | . | .
CN1CCN(Cc2cc(C(C)(C)C)c(O)c(C(C)(C)C)c2)CC1 | 19.3 | -0.4 | 12.7 | 50.5* | 6.1 | 77.4*
Cn1c(N2CCNCC2)nc2c1c(=O)[nH]c(=O)n2C | 7.1 | . | 16.6 | . | . | .
CCOC(=O)c1ccc2[nH]c(-c3ccc(S(=O)(=O)F)cc3)cc(=O)c2c1 | -13.0 | . | 50.6*! | 6.8 | . | 7.9
CC[C@]1(OC(=O)CN)C(=O)OCc2c1cc1n(c2=O)Cc2cc3ccccc3nc2-1 | 22.1 | . | 40.7* | . | . | .
CCCOc1c(CN2C3CCC2CC(O)(c2ccccc2F)C3)cccc1OC (stereo unspecified) | -29.5 | . | 5.3 | . | . | .
O=[As](O)(O)c1ccc(N=Nc2ccc([As](=O)(O)O)cc2)cc1 | -3.7 | . | 49.6* | . | . | .
Cc1ccc(S(=O)(=O)N[C@@H](CCCCN)C(=O)CCl)cc1 | 66.5* | . | 17.1 | . | . | .

Screening data as filed in PubChem BioAssay.
